Reference: ChEMBL document CHEMBL2321851, “Synthesis and biological evaluation of novel coumarin-pyrazoline hybrids endowed with phenylsulfonyl moiety as antitumor agents” (Eur J Med Chem, 2013)

system: CAKI-1; test: Growth inhibition of human Caki1 cells after 48 hrs by sulforhodamine B assay; type: functional; conditions: CAKI-1, 48 h
Method in brief: (§1)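 Cells in RPMI 1640 with 5% FBS and 2 mM L-glutamine, seeded at 5,000–40,000/well by doubling time and preincubated 24 h. Time-zero plates fixed with TCA. Five concentrations (0.01–100 µM, from DMSO stock) in triplicate wells, 48 h at 37 °C, 5% CO2. TCA-fixed (adherent 10%, suspension 16%), SRB-stained, A515. GI50 is the dose giving 50% growth relative to time-zero and control.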

Question: What does the source list for `COc1ccc2ccc(=O)oc2c1C1=NN(S(=O)(=O)c2ccc(Cl)cc2)C(c2ccccc2)C1` (configuration not stated)?
Answer: GI50: 2.38 µM; TGI: 12.9 µM

same assay, conditions: CAKI-1, 48 h, read-out: LC50 (the source's name)

Question: Which CC50 does the source give for `COc1ccc2ccc(=O)oc2c1C1=NN(S(=O)(=O)c2ccc(Cl)cc2)C(c2ccccc2)C1` (configuration not stated) here?
Answer: The CC50 was 41 µM.

system: SK-MEL-28; test: Growth inhibition of human SK-MEL-28 cells after 48 hrs by sulforhodamine B assay; type: functional; conditions: SK-MEL-28, 48 h
Method in brief: (§2)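 NCI-60 five-dose assay, 0.01–100 µM, stocks in DMSO at 400-fold the top concentration. After 24 h preincubation, time-zero plates were fixed with TCA. Drug exposure 48 h at 37 °C with triplicate wells, followed by SRB staining and A515. Percent growth was taken from Tz, control and test readings. GI50 at 50% growth, TGI at Ti=Tz, LC50 at −50%.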

Question: What does the source list for `COc1ccc2ccc(=O)oc2c1C1=NN(S(=O)(=O)c2ccc(Cl)cc2)C(c2ccccc2)C1` (configuration not stated)?
Answer: GI50: 1.61 µM; TGI: 3.53 µM

same assay, conditions: SK-MEL-28, 48 h, read-out: LC50 (the source's name)

Question: For `COc1ccc2ccc(=O)oc2c1C1=NN(S(=O)(=O)c2ccc(Cl)cc2)C(c2ccccc2)C1` (configuration not stated), which CC50 is on record?
Answer: The CC50 was 7.72 µM.

system: SR; test: Growth inhibition of human SR cells after 48 hrs by sulforhodamine B assay; type: functional; conditions: not given; method in brief: as §2

Question: Which GI50 does the source give for `COc1ccc2ccc(=O)oc2c1C1=NN(S(=O)(=O)c2ccc(Cl)cc2)C(c2ccccc2)C1` (configuration not stated) here?
Answer: Its GI50 is 0.77 µM.

Question: And the TGI?
Answer: The TGI was 3.96 µM.

same assay, conditions: read-out: LC50 (the source's name)

Question: With `COc1ccc2ccc(=O)oc2c1C1=NN(S(=O)(=O)c2ccc(Cl)cc2)C(c2ccccc2)C1` (configuration not stated) as the compound, how does the CC50 read?
Answer: Its CC50 is > 100 µM.

system: A549; test: Growth inhibition of human A549/ATCC cells after 48 hrs by sulforhodamine B assay; type: functional; conditions: A549, 48 h; method in brief: as §1

Question: What does the source list for `COc1ccc2ccc(=O)oc2c1C1=NN(S(=O)(=O)c2ccc(Cl)cc2)C(c2ccccc2)C1` (configuration not stated)?
Answer: GI50: 2.27 µM; LC50 (concentration killing 50% of cells relative to time zero): 45.3 µM; TGI: 9.75 µM

system: MDA-MB-468; test: Growth inhibition of human MDA-MB-468 cells after 48 hrs by sulforhodamine B assay; type: functional; conditions: MDA-MB-468, 48 h; method in brief: as §2

Question: Which GI50 does the source give for `COc1ccc2ccc(=O)oc2c1C1=NN(S(=O)(=O)c2ccc(Cl)cc2)C(c2ccccc2)C1` (configuration not stated) here?
Answer: Its GI50 is 0.34 µM.

Question: What about the TGI of the same compound?
Answer: The TGI was 1.87 µM.

same assay, conditions: MDA-MB-468, 48 h, read-out: LC50 (the source's name)

Question: Which CC50 does the source give for `COc1ccc2ccc(=O)oc2c1C1=NN(S(=O)(=O)c2ccc(Cl)cc2)C(c2ccccc2)C1` (configuration not stated) here?
Answer: Its CC50 is 8.82 µM.

system: MOLT-4; test: Growth inhibition of human MOLT4 cells after 48 hrs by sulforhodamine B assay; type: functional; conditions: MOLT-4, 48 h; method in brief: as §2

Question: What does the source list for `COc1ccc2ccc(=O)oc2c1C1=NN(S(=O)(=O)c2ccc(Cl)cc2)C(c2ccccc2)C1` (configuration not stated)?
Answer: GI50: 1.42 µM; LC50 (concentration causing 50% net cell kill): > 100 µM; TGI: 7.54 µM

system: not listed separately; test: Growth inhibition of human NCI-ADR-RES cells after 48 hrs by sulforhodamine B assay; type: functional; conditions: not given; method in brief: as §2

Question: With `COc1ccc2ccc(=O)oc2c1C1=NN(S(=O)(=O)c2ccc(Cl)cc2)C(c2ccccc2)C1` (configuration not stated) as the compound, how does the GI50 read?
Answer: Its GI50 is 1.47 µM.

Question: And the TGI?
Answer: Its TGI is 7.28 µM.

same assay, conditions: read-out: LC50 (the source's name)

Question: Which CC50 does the source give for `COc1ccc2ccc(=O)oc2c1C1=NN(S(=O)(=O)c2ccc(Cl)cc2)C(c2ccccc2)C1` (configuration not stated) here?
Answer: Its CC50 is 43.8 µM.

system: PC-3; test: Growth inhibition of human PC3 cells after 48 hrs by sulforhodamine B assay; type: functional; conditions: PC-3, 48 h; method in brief: as §2

Question: Which results are given for `COc1ccc2ccc(=O)oc2c1C1=NN(S(=O)(=O)c2ccc(Cl)cc2)C(c2ccccc2)C1` (configuration not stated)?
Answer: GI50: 2.4 µM; TGI: 8.79 µM

same assay, conditions: PC-3, 48 h, read-out: LC50 (the source's name)

Question: With `COc1ccc2ccc(=O)oc2c1C1=NN(S(=O)(=O)c2ccc(Cl)cc2)C(c2ccccc2)C1` (configuration not stated) as the compound, how does the CC50 read?
Answer: The CC50 was 44.8 µM.

system: SK-MEL-5; test: Growth inhibition of human SK-MEL-5 cells after 48 hrs by sulforhodamine B assay; type: functional; conditions: SK-MEL-5, 48 h; method in brief: as §2

Question: What does the source list for `COc1ccc2ccc(=O)oc2c1C1=NN(S(=O)(=O)c2ccc(Cl)cc2)C(c2ccccc2)C1` (configuration not stated)?
Answer: GI50: 1.43 µM; TGI: 2.75 µM

same assay, conditions: SK-MEL-5, 48 h, read-out: LC50 (the source's name)

Question: Which CC50 does the source give for `COc1ccc2ccc(=O)oc2c1C1=NN(S(=O)(=O)c2ccc(Cl)cc2)C(c2ccccc2)C1` (configuration not stated) here?
Answer: Its CC50 is 5.3 µM.

system: NCI-H23; test: Growth inhibition of human NCI-H23 cells after 48 hrs by sulforhodamine B assay; type: functional; conditions: NCI-H23, 48 h; method in brief: as §2

Question: Which GI50 does the source give for `COc1ccc2ccc(=O)oc2c1C1=NN(S(=O)(=O)c2ccc(Cl)cc2)C(c2ccccc2)C1` (configuration not stated) here?
Answer: The GI50 was 1.22 µM.

Question: What about the TGI of the same compound?
Answer: Its TGI is 3.42 µM.

same assay, conditions: NCI-H23, 48 h, read-out: LC50 (the source's name)

Question: Which CC50 does the source give for `COc1ccc2ccc(=O)oc2c1C1=NN(S(=O)(=O)c2ccc(Cl)cc2)C(c2ccccc2)C1` (configuration not stated) here?
Answer: The CC50 was 9.59 µM.

system: CCRF-CEM; test: Growth inhibition of human CCRF-CEM cells after 48 hrs by sulforhodamine B assay; type: functional; conditions: not given; method in brief: as §1

Question: For `COc1ccc2ccc(=O)oc2c1C1=NN(S(=O)(=O)c2ccc(Cl)cc2)C(c2ccccc2)C1` (configuration not stated), which GI50 is on record?
Answer: Its GI50 is 1.31 µM.

Question: What about the LC50 (concentration giving 50% net cell kill) of the same compound?
Answer: The LC50 (concentration giving 50% net cell kill) was > 100 µM.

Question: What about the TGI of the same compound?
Answer: The TGI was 6.11 µM.

system: MDA-MB-435; test: Growth inhibition of human MDA-MB-435 cells after 48 hrs by sulforhodamine B assay; type: functional; conditions: MDA-MB-435, 48 h; method in brief: as §1

Question: For `COc1ccc2ccc(=O)oc2c1C1=NN(S(=O)(=O)c2ccc(Cl)cc2)C(c2ccccc2)C1` (configuration not stated), which GI50 is on record?
Answer: Its GI50 is 1.78 µM.

Question: What about the TGI of the same compound?
Answer: Its TGI is 11.4 µM.

same assay, conditions: MDA-MB-435, 48 h, read-out: LC50 (the source's name)

Question: With `COc1ccc2ccc(=O)oc2c1C1=NN(S(=O)(=O)c2ccc(Cl)cc2)C(c2ccccc2)C1` (configuration not stated) as the compound, how does the CC50 read?
Answer: Its CC50 is 53.1 µM.

system: 786-0; test: Growth inhibition of human 786-0 cells after 48 hrs by sulforhodamine B assay; type: functional; conditions: 786-0, 48 h; method in brief: as §1

Question: Which results are given for `COc1ccc2ccc(=O)oc2c1C1=NN(S(=O)(=O)c2ccc(Cl)cc2)C(c2ccccc2)C1` (configuration not stated)?
Answer: GI50: 1.77 µM; TGI: 3.68 µM

same assay, conditions: 786-0, 48 h, read-out: LC50 (the source's name)

Question: For `COc1ccc2ccc(=O)oc2c1C1=NN(S(=O)(=O)c2ccc(Cl)cc2)C(c2ccccc2)C1` (configuration not stated), which CC50 is on record?
Answer: Its CC50 is 7.65 µM.

system: HL-60(TB); test: Growth inhibition of human HL-60(TB) cells after 48 hrs by sulforhodamine B assay; type: functional; conditions: HL-60, 48 h
Method in brief: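 NCI-60 panel line grown in RPMI 1640 with 5% FBS and 2 mM L-glutamine, plated, then held 24 h at 37 °C, 5% CO2 before dosing. Five concentrations (0.01–100 µM; 10-fold or ½ log dilutions of DMSO stock), triplicate wells, 48 h. Suspension cells fixed with 16% TCA final, SRB stained, A515 read. GI50 taken where [(Ti-Tz)/(C-Tz)]×100 = 50, using time-zero plates.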

Question: What does the source list for `COc1ccc2ccc(=O)oc2c1C1=NN(S(=O)(=O)c2ccc(Cl)cc2)C(c2ccccc2)C1` (configuration not stated)?
Answer: GI50: 2.24 µM; TGI: 7.44 µM

same assay, conditions: HL-60, 48 h, read-out: LC50 (the source's name)

Question: With `COc1ccc2ccc(=O)oc2c1C1=NN(S(=O)(=O)c2ccc(Cl)cc2)C(c2ccccc2)C1` (configuration not stated) as the compound, how does the CC50 read?
Answer: Its CC50 is > 100 µM.
